Key:
Acetylcholinesterase [1] = molecular target: T1, Acetylcholinesterase (Homo sapiens, UniProt P22303); experiment: Inhibition of human […] recombinant AChE after 20 mins using acetylthiocholine iodide as a substrate by Ellman's assay
Cholinesterase = Cholinesterase (Homo sapiens, UniProt P06276); experiment: Inhibition of human serum recombinant BChE after 20 mins using butyrylthiocholine iodide as a substrate by Ellman's assay
SH-SY5Y [2] = experiment: Antioxidant activity in human SH-SY5Y cells assessed as inhibition of tert-butyl hydroperoxide-induced intracellular ROS production at 1 uM after 24 hrs using DCFH-DA by fluorescence assay (reference value: 82.4 +/- 6.6 %); format: functional; parameters: scale not given: the % may be the effect or the level left
SH-SY5Y [3] = experiment: Antioxidant activity in human SH-SY5Y cells assessed as inhibition of tert-butyl hydroperoxide-induced intracellular ROS production at 5 uM after 24 hrs using DCFH-DA by fluorescence assay (reference value: 82.4 +/- 6.6 %); format: functional; parameters: scale not given: the % may be the effect or the level left
SH-SY5Y [4] = experiment: Antioxidant activity in human SH-SY5Y cells assessed as inhibition of tert-butyl hydroperoxide-induced intracellular ROS production at 10 uM after 24 hrs using DCFH-DA by fluorescence assay (reference value: 82.4 +/- 6.6 %); format: functional; parameters: scale not given: the % may be the effect or the level left
SH-SY5Y [5] = experiment: Cytotoxicity against human SH-SY5Y cells assessed as reduction in cell viability at 50 uM after 24 hrs by MTT assay; format: cell-based
Procedure, shortened: (§1)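 Cells were SH-SY5Y, grown in DMEM with 10% fetal calf serum and 2 mM glutamine, seeded at 2 × 10^5 cells/well and allowed 24 h at 37 °C/5% CO2. Compound-containing media (0.1–50 µM) were applied for 24 h. After a PBS wash, cells took up MTT (5 mg/mL in PBS) for 4 h. Formazan was dissolved in isopropanol and read at 405 nm. Viability is given as % of control cells.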

SH-SY5Y [6] = experiment: Antioxidant activity in human SH-SY5Y cells assessed as inhibition of tert-butyl hydroperoxide-induced intracellular ROS production at 50 uM after 24 hrs using DCFH-DA by fluorescence assay (reference value: 82.4 +/- 6.6 %); format: functional; parameters: scale not given: the % may be the effect or the level left
SH-SY5Y [7] = experiment: Cytotoxicity against human SH-SY5Y cells at 0.1 to 50 uM after 24 hrs by MTT assay; format: cell-based; procedure, shortened: as §1
Acetylcholinesterase [8] = molecular target: T1, Acetylcholinesterase; experiment: Inhibition of human AChE-induced amyloid beta (1 to 40) aggregation at 100 uM after 24 hrs by thioflavin T based fluorometric assay

Cholinesterase, sequence (P06276 whole entry): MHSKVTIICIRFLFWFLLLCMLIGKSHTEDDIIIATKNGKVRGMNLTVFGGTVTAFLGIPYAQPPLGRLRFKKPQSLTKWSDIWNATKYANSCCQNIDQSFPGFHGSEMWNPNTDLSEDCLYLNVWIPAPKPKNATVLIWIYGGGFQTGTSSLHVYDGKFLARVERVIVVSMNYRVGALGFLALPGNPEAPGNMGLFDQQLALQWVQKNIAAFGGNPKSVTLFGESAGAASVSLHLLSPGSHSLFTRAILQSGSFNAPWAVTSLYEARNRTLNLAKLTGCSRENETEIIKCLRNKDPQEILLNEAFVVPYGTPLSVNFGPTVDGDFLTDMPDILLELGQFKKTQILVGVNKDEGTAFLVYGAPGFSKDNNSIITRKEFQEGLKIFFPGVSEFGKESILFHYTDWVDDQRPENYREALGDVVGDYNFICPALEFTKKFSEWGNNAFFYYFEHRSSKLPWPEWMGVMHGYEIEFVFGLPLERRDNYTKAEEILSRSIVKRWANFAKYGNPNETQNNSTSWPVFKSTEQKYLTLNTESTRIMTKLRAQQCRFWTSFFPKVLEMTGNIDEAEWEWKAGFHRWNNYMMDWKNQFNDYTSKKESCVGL
T1 sequence (P22303 whole entry): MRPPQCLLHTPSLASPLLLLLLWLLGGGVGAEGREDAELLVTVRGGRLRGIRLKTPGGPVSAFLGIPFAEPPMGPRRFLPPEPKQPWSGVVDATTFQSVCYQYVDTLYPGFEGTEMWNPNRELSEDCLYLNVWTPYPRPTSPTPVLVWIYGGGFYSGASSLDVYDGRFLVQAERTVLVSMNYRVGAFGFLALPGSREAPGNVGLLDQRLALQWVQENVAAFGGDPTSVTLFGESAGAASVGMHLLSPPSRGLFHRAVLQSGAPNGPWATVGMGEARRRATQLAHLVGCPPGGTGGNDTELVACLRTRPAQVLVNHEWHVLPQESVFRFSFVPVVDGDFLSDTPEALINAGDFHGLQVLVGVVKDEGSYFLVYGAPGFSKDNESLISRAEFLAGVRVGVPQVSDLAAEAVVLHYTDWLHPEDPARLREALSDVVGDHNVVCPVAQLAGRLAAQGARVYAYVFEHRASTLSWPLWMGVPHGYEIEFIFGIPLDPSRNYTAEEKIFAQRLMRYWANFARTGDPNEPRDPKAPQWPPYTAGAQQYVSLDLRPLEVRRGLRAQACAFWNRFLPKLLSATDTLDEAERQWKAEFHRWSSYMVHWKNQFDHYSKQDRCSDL

Structure (SMILES)	IC50 (Acetylcholinesterase [1]) [nM]	IC50 (Cholinesterase) [nM]	Activity (SH-SY5Y [2]) [%]	Activity (SH-SY5Y [3]) [%]	Activity (SH-SY5Y [4]) [%]	Activity (SH-SY5Y [5]) [%]	Activity (SH-SY5Y [6]) [%]	Activity (SH-SY5Y [7])	inhibition (Acetylcholinesterase [8]) [%]
O=C(CCCC[C@H]1CCSS1)NCCCNc1c2c(nc3cc(Cl)ccc13)CCCC2	0.471	12.1							
O=C(CCCC[C@@H]1CCSS1)NCCCNc1c2c(nc3cc(Cl)ccc13)CCCC2		12.6							
O=C(CCCCc1cccs1)NCCCNc1c2c(nc3cc(Cl)ccc13)CCCC2			81	79.8	80.2	80			
COc1cccc(C(C)N(C)CCCNC(=O)CCCCC2CCSS2)c1 (mixture of isomers)			82.5	80	68.8		46.4	Non-toxic	
CC(c1cccc(OCCCNC(=O)CCCCC2CCSS2)c1)N(C)C (mixture of isomers)			80.3	76.8	48		34.4	Non-toxic	
COc1cc2nc(Cl)nc(NCCCNC(=O)CCCCC3CCSS3)c2cc1OC (racemic)		205000	82	73.5	63.4	30			
CCN(CCCCCCNC(=O)CCCCC1CCSS1)Cc1ccccc1OC (racemic)			80.8	75.8	69.6		37.6	Non-toxic	16.8
O=C(CCCCC1CCSS1)NCCCNc1c2c(nc3cc(Cl)ccc13)CCCC2 (racemic) [LIPOCRINE]			83.2	65	50		31		61.8

Source: ChEMBL document CHEMBL1909586 (Eur J Med Chem, 2011)
